Reference: ChEMBL document CHEMBL1122579, “Synthesis and biological activity of nucleosides and nucleotides related to the antitumor agent 2-beta-D-ribofuranosylthiazole-4-carboxamide” (J Med Chem, 1984)

Columns and labels:
Mus musculus [1] = experiment: Mice were inoculated intraperitoneally with L1210 leukemia cells and the percentage ILS of the mice with the compound was evaluated at a dose of 100 mg/kg; format: functional; conditions: L1210, ip, route intraperitoneal
Method in brief: (§1)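 Mice implanted ip with L1210 leukemia, in groups of six, with 36 untreated controls. Drug given ip on days 1-5 at 50-800 mg/kg. Endpoint was median life span in days, with percent increase in life span (ILS) relative to untreated controls. Body weight change was taken as day 5 minus day 1 average weight.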

Mus musculus [2] = experiment: Mice were inoculated intraperitoneally with L1210 leukemia cells and the change in body weight of the mice with the compound was evaluated at a dose of 400 mg/kg; format: functional; conditions: route intraperitoneal
Method in brief: (§2)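 Mice received intraperitoneally implanted L1210 leukemia, with groups of six treated mice and 36 untreated controls. Compound was given intraperitoneally on days 1-5. Body weight change was the average weight on day 5 minus the average on day 1, in grams. Median life span and % ILS were recorded against the untreated controls.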

Mus musculus [3] = experiment: Mice were inoculated intraperitoneally with L1210 leukemia cells and the change in body weight of the mice with the compound was evaluated at a dose of 100 mg/kg; format: functional; conditions: route intraperitoneal; method in brief: as §2
Mus musculus [4] = experiment: Mice were inoculated intraperitoneally with L1210 leukemia cells and the median life span of the mice with the compound was evaluated at a dose of 100 mg/kg; format: functional; conditions: route intraperitoneal; method in brief: as §1
Mus musculus [5] = experiment: Mice were inoculated intraperitoneally with L1210 leukemia cells and the percentage ILS of the mice with the compound was evaluated at a dose of 400 mg/kg; format: functional; conditions: L1210, ip, route intraperitoneal; method in brief: as §1
Mus musculus [6] = experiment: Mice were inoculated intraperitoneally with L1210 leukemia cells and the percentage ILS of the mice with the compound was evaluated at a dose of 200 mg/kg; format: functional; conditions: L1210, ip, route intraperitoneal; method in brief: as §1
Mus musculus [7] = experiment: Mice were inoculated intraperitoneally with L1210 leukemia cells and the change in body weight of the mice with the compound was evaluated at a dose of 200 mg/kg; format: functional; conditions: route intraperitoneal; method in brief: as §2
Mus musculus [8] = experiment: Mice were inoculated intraperitoneally with L1210 leukemia cells and the median life span of the mice with the compound was evaluated at a dose of 400 mg/kg; format: functional; conditions: route intraperitoneal; method in brief: as §1
Mus musculus [9] = experiment: Mice were inoculated intraperitoneally with L1210 leukemia cells and the median life span of the mice with the compound was evaluated at a dose of 50 mg/kg; format: functional; conditions: route intraperitoneal; method in brief: as §1
Mus musculus [10] = experiment: Mice were inoculated intraperitoneally with L1210 leukemia cells and the change in body weight of the mice with the compound was evaluated at a dose of 50 mg/kg; format: functional; conditions: route intraperitoneal; method in brief: as §2
Mus musculus [11] = experiment: Mice were inoculated intraperitoneally with L1210 leukemia cells and the median life span of the mice with the compound was evaluated at a dose of 200 mg/kg; format: functional; conditions: route intraperitoneal; method in brief: as §1
Mus musculus [12] = experiment: Mice were inoculated intraperitoneally with L1210 leukemia cells and the percentage ILS of the mice with the compound was evaluated at a dose of 50 mg/kg; format: functional; conditions: L1210, ip, route intraperitoneal; method in brief: as §1
Mus musculus [13] = experiment: Mice were inoculated intraperitoneally with L1210 leukemia cells and the percentage ILS of the mice with the compound was evaluated at a dose of 800 mg/kg; format: functional; conditions: L1210, ip, route intraperitoneal; method in brief: as §1
Mus musculus [14] = experiment: Mice were inoculated intraperitoneally with L1210 leukemia cells and the median life span of the mice with the compound was evaluated at a dose of 25 mg/kg; format: functional; conditions: route intraperitoneal
Mus musculus [15] = experiment: Mice were inoculated intraperitoneally with L1210 leukemia cells and the change in body weight of the mice with the compound was evaluated at a dose of 25 mg/kg; format: functional; conditions: route intraperitoneal
Mus musculus [16] = experiment: Mice were inoculated intraperitoneally with L1210 leukemia cells and the change in body weight of the mice with the compound was evaluated at a dose of 800 mg/kg; format: functional; conditions: route intraperitoneal; method in brief: as §2
Mus musculus [17] = experiment: Mice were inoculated intraperitoneally with L1210 leukemia cells and the median life span of the mice with the compound was evaluated at a dose of 800 mg/kg; format: functional; conditions: route intraperitoneal; method in brief: as §1
Mus musculus [18] = species on record: Mus musculus; experiment: Compound was evaluated for the cytotoxicity to L1210 leukemia cells in culture at ~1.6-fold higher concentrations and expressed as ID50; format: functional; conditions: read-out: ID50 (the source's name)
Mus musculus [19] = experiment: Mice were inoculated intraperitoneally with L1210 leukemia cells and the percentage ILS of the mice with the compound was evaluated at a dose of 25 mg/kg; format: functional; conditions: L1210, ip, route intraperitoneal
T-cells (human) = experiment: Compound was evaluated for the cytotoxicity to T cells in the presence of 2'-deoxyguanosine and expressed as ED50
[20] = target: purine nucleoside phosphorylase (human) (UniProt P00491); experiment: Compound was evaluated for the concentration which […] inosine phosphorolysis by human lymphoblast purine nucleoside phosphorylase and expressed as IC50

| SMILES | ILS at 100 mg/kg (Mus musculus [1]) [%] | Body weight change (Mus musculus [2]) [g] | Body weight change (Mus musculus [3]) [g] | Median life span (Mus musculus [4]) [days] | ILS at 400 mg/kg (Mus musculus [5]) [%] | ILS at 200 mg/kg (Mus musculus [6]) [%] | Body weight change (Mus musculus [7]) [g] | Median life span (Mus musculus [8]) [days] | Median life span (Mus musculus [9]) [days] | Body weight change (Mus musculus [10]) [g] | Median life span (Mus musculus [11]) [days] | ILS at 50 mg/kg (Mus musculus [12]) [%] | ILS at 800 mg/kg (Mus musculus [13]) [%] | Body weight change (Mus musculus [16]) [g] | Median life span (Mus musculus [17]) [days] | IC50 (Mus musculus [18]) [µM] | other results |
| --- | --- | --- | --- | --- | --- | --- | --- | --- | --- | --- | --- | --- | --- | --- | --- | --- | --- |
| NC(=O)c1csc([C@@H]2O[C@@H]3COP(=O)(O)O[C@H]3[C@H]2O)n1 | 23 | -3.1 | -0.6 | 14.3 | 55 | 52 | -1.9 | 18 | 13.3 | -1.1 | 17.7 | 14 |  |  |  |  |  |
| NC(=O)c1csc([C@@H]2O[C@H](CO)[C@@H](O)[C@H]2O)n1 [TIAZOFURIN] | 82 | -3.9 | -2.5 | 14.8 | 100 | 103 | -2.9 | 16.2 | 13.5 | -2.1 | 16.5 | 66 | 85 | -4.4 | 15 | 1.9 | Median life span (Mus musculus [14]): 12.8 days; Body weight change (Mus musculus [15]): -2.6 g; ILS at 25 mg/kg (Mus musculus [19]): 58% |
| N=C(N)c1csc([C@@H]2O[C@H](CO)[C@@H](O)[C@H]2O)n1 |  |  |  |  |  |  |  |  |  |  |  |  |  |  |  |  | EC50 (T-cells (human)): 77 µM; IC50 [20]: 300 µM |
| NC(=O)c1csc([C@@H]2O[C@H](COP(=O)(O)O)[C@@H](O)[C@H]2O)n1 | 86 | -2 | -1 | 15.5 | 83 | 159 | -1.4 | 15.2 | 11.3 | -0.6 | 21.5 | 36 | 96 | -3.6 | 16.3 | 3.2 |  |
